Compound activity as filed in PubChem BioAssay.
The list is not random: actives were taken first. Their share in the collection is about 5.9%.
T cruzi growth-1 = inhibitors of T. cruzi proliferation; inhibition, % at 8.34 µM; hit rate 5.9% among 77,000; AID 624255; T. cruzi beta-gal in NIH3T3, GalScreen luminescence, 90 h;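 active = mean inhibition above about 93%, with at least 55% of replicates each passing it, limit read from the data, passing the limit was not always enough; inconclusive = only one of those two conditions holds; inactive = neither condition holds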
Pf Dd2 inh = inhibitors of Plasmodium falciparum Dd2 growth; AID 1159554; activity change, % at 10 µM; hit rate 2.3% among 94,000; P. falciparum Dd2 growth, SYBR Green, 72 h; active compounds read low; in the data active = activity change below about -80%; inconclusive = no clear call, values can overlap the other calls
IDH1 R132H inh = blocks human IDH1 R132H reductase activity | O75874 | diaphorase/resazurin fluorescence, 60 min | inhibition, % at 10 µM | hit rate 0.18% among 70,000 | AID 624101; in the data active = inhibition above about 34%; inconclusive = no clear call, values can overlap the other calls; inactive = below about 11%;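 note: 0% = DMSO and 100% = no enzyme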
Target sequence (O75874 whole entry R132H): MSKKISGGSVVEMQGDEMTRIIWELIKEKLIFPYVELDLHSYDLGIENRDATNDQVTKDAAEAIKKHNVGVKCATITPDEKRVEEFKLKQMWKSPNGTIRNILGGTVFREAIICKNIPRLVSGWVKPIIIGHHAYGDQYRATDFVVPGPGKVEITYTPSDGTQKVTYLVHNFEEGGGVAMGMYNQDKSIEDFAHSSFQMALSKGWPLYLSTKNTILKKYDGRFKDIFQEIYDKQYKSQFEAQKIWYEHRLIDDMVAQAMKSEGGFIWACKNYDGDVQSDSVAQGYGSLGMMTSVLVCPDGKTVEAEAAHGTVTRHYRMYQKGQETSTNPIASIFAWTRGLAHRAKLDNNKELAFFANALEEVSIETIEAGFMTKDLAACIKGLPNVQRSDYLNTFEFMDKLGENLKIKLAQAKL
GASC1 inh = blocks human GASC-1 (KDM4C) demethylase activity. Q9H3R0. GST-KDM4C 2-372, H3K9me3 peptide, LANCE TR-FRET. inhibition, % at 12.5 µM. hit rate 0.15% among 96,000. AID 720574;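 active = mean replicate inhibition above about 25%, with at least 55% of replicates also reaching it, limit read from the data, passing the limit was not always enough; inconclusive = only one of those two conditions met; inactive = neither condition met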
Target sequence (Q9H3R0 2-372 limits assumed): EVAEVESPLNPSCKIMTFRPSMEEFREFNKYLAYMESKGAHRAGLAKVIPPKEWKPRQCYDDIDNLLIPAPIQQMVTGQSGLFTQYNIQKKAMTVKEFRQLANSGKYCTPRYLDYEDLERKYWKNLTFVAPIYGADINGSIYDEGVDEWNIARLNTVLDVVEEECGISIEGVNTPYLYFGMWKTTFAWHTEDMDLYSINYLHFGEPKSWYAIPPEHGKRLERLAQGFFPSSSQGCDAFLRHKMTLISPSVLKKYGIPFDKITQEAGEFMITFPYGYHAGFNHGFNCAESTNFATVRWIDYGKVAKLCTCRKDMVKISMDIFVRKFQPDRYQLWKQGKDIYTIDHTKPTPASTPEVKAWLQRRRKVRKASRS
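Material: N-terminal GST-fused human GASC-1 (KDM4C) fragment, residues 2-372. Input: 10 nM enzyme. Incubation: enzyme reaction 30 min, then detection 60 min, both room temperature. Doses: one test concentration per compound. Read-out basis: inhibition from TR-FRET ratio decrease. Detection: LANCE TR-FRET, excitation 340 nm, emissions 618 and 671 nm.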
T cruzi growth-2 = blocks T. cruzi growth in NIH3T3 host cells; shares compounds with T cruzi growth-1; T. cruzi beta-gal in NIH3T3, GalScreen luminescence, 90 h; inhibition, % at 8.35 µM; hit rate 72% among 5,600; AID 651739;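 active = mean replicate inhibition above about 95% and at least 55% of replicates individually reaching it, limit read from the data; inconclusive = only one of the two criteria is met; inactive = neither criterion is met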
T cruzi growth-3 = blocks T. cruzi growth in NIH3T3 host cells | shares compounds with T cruzi growth-1 | T. cruzi beta-gal in NIH3T3, GalScreen luminescence, 90 h | inhibition, % at 2.09 µM | hit rate 21% among 5,600 | AID 651740;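 active = mean inhibition above about 95%, with at least 55% of replicates also reaching it, limit read from the data; inconclusive = meets just one of the two conditions; inactive = meets neither condition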;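 note: plate controls were neutral control median for no effect and positive control median for full effect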
NIH3T3 tox = kills mouse NIH/3T3 fibroblasts. shares compounds with T cruzi growth-1. NIH/3T3 viability, CellTiter-Glo ATP luminescence, 90 h. cytotoxicity (signal decrease), % at 8.35 µM. hit rate 14% among 5,600. AID 651742;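 active = mean signal decrease across replicates above about 35% based on untreated-well scatter, with enough replicates individually passing, limit read from the data; inconclusive = no rule stated though some were filed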;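 note: 0% = median of neutral control wells and 100% = median of positive control wells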
3T3 cytotox 2 = kills mouse NIH/3T3 fibroblasts | shares compounds with T cruzi growth-1 | NIH/3T3 viability, CellTiter-Glo ATP luminescence, 90 h | inhibition, % at 24.9 µM | hit rate 56% among 5,600 | AID 651744;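 active = mean loss of cell viability signal at or above a set limit, and enough replicates individually reaching it; inconclusive = meets only the mean limit or only the replicate share; inactive = meets neither condition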;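 note: 0% = median of neutral control wells and 100% = median of positive control wells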
* = called active by the depositor; ? = inconclusive; . = not tested or not shown.

SMILES | T cruzi growth-1 | Pf Dd2 inh | IDH1 R132H inh | GASC1 inh | T cruzi growth-2 | T cruzi growth-3 | NIH3T3 tox | 3T3 cytotox 2
C[C@H](CO)N1C[C@H](C)[C@@H](CN(C)C)Oc2cc(C#Cc3ccc(F)cc3)ccc2S1(=O)=O | -175.7 | 14.6 | -1.3 | -2.7 | . | . | . | .
C[C@@H]1CN([C@@H](C)CO)S(=O)(=O)c2ccc(C#CCN(C)C)cc2O[C@H]1CN(C)C(=O)c1ccccc1F | 100.8* | -37.3 | -0.2 | 1.2 | 108.7* | 89.3 | 11.1 | 5.7
C[C@@H]1CCCCO[C@H](CN(C)CC2CC2)[C@H](C)CN([C@@H](C)CO)C(=O)c2cc(NC(=O)Nc3cccc4ccccc34)ccc2O1 | 81.1 | -79.7 | . | -2.2 | . | . | . | .
C[C@@H]1CN([C@H](C)CO)C(=O)c2cccc(NC(=O)Nc3ccc(F)cc3)c2O[C@H]1CN(C)S(=O)(=O)c1ccc(F)cc1 | 30.8 | -12.1 | . | -0.6 | . | . | . | .
C[C@@H]1CN([C@@H](C)CO)C(=O)c2cccc(NS(=O)(=O)c3cccs3)c2O[C@@H]1CN(C)Cc1ccc(C(F)(F)F)cc1 | 51.4 | -15.8 | 1.3 | -0.9 | . | . | . | .
CC(C)NC(=O)Nc1ccc2c(c1)C(=O)N([C@@H](C)CO)C[C@@H](C)[C@@H](CN(C)C(=O)Nc1ccc(C(F)(F)F)cc1)OCCCC[C@@H](C)O2 | 94.4 | -76.0 | 1.7 | -1.3 | . | . | . | .
Cc1ccc(S(=O)(=O)N(C)C[C@H]2Oc3ccc(NC(=O)c4ccncc4)cc3C(=O)N([C@H](C)CO)C[C@H]2C)cc1 | -16.6 | 23.2 | -3.0 | 0.7 | . | . | . | .
C[C@H](CO)N1C[C@H](C)[C@H](CN(C)S(=O)(=O)c2ccccc2)Oc2ncc(C#Cc3ccc(C(F)(F)F)cc3)cc2C1=O | 91.7* | -51.1 | 1.3 | -6.5 | 107.4* | 81.1 | 32.5 | 31.8*
CN(C)C(=O)c1cccc(-c2ccc3c(c2)[C@H]2[C@H](CCN2S(=O)(=O)c2ccccc2)[C@@H](CO)N3)c1 | 99.7* | -18.5 | . | -0.7 | 96.2* | 80.8 | 9.6 | 16.7
CN1c2ccc(-c3cccc(F)c3)cc2[C@H]2[C@H](CCN2C(=O)CC2CC2)[C@@H]1CO | 97.8* | -4.1 | . | -0.2 | 102.3* | 66.7 | 27.7 | 2.4
COc1ccc(S(=O)(=O)N(C)C[C@@H]2Oc3ccc(NC(=O)Nc4ccc(C(F)(F)F)cc4)cc3C(=O)N([C@@H](C)CO)C[C@@H]2C)cc1 | ? | -16.1 | 0.8 | -5.0 | 101.6* | 57.2 | ? | 45.8*
C[C@@H]1CCCCO[C@H](CN(C)S(=O)(=O)c2ccc(Cl)cc2)[C@@H](C)CN([C@@H](C)CO)C(=O)c2cc(NC(=O)Cc3ccccc3)ccc2O1 | 105.2* | -68.1 | -0.6 | -1.9 | 104.8* | 87.0 | -15.8 | 46.4*
CCNC(=O)C[C@H]1CC[C@H]2[C@@H](COC[C@@H](O)CN2C(=O)Nc2cccc(OC)c2)O1 | . | 26.5 | . | 0.7 | . | . | . | .
C[C@@H]1CN([C@H](C)CO)C(=O)c2cc(NS(=O)(=O)c3ccc(Cl)cc3)ccc2O[C@@H](C)CCCCO[C@@H]1CN(C)S(=O)(=O)c1ccc(F)cc1 | 105.5* | -66.1 | . | 6.5 | 104.4* | 108.7* | -40.2 | 9.9
COc1ccc(S(=O)(=O)N(C)C[C@@H]2Oc3ncc(C#CC4(O)CCCC4)cc3C(=O)N([C@H](C)CO)C[C@H]2C)cc1 | 9.5 | -51.6 | . | 1.1 | . | . | . | .
COc1ccc(CN(C)C[C@@H]2Oc3ccc(NC(=O)Nc4ccc5c(c4)OCO5)cc3CC(=O)N([C@@H](C)CO)C[C@@H]2C)cc1 | 18.3 | 6.4 | -6.2 | 0.8 | . | . | . | .
COc1ccc(S(=O)(=O)N(C)C[C@@H]2OCCCC[C@@H](C)Oc3ccc(NS(C)(=O)=O)cc3C(=O)N([C@H](C)CO)C[C@H]2C)cc1 | -58.7 | -38.0 | . | -1.0 | . | . | . | .
CC(C)CC#Cc1ccc2c(c1)O[C@H](CN(C)C(=O)c1cccc(F)c1)[C@H](C)CN([C@@H](C)CO)S2(=O)=O | 120.0* | -63.6 | 0.1 | -0.1 | 104.4* | 105.7* | 24.4 | 104.0*
COc1ccc(S(=O)(=O)N(C)C[C@H]2Oc3ccc(NC(=O)c4ccncc4)cc3CC(=O)N([C@H](C)CO)C[C@@H]2C)cc1 | 41.8 | 34.4 | -0.5 | -1.2 | . | . | . | .
O=C(C[C@@H]1CC[C@H]2[C@@H](COC[C@@H](O)CN2Cc2ccc(Oc3ccccc3)cc2)O1)N1CCN(c2ccccc2)CC1 | 33.8 | -25.8 | . | -2.2 | . | . | . | .
C[C@@H]1CN([C@@H](C)CO)C(=O)c2ccccc2-c2ccccc2CO[C@@H]1CN(C)C(=O)Nc1ccccc1 | 38.5 | 9.7 | . | -0.1 | . | . | . | .
O=S(=O)(Cc1ccccc1)N1CCCCN2[C@H](CO)[C@@H](c3ccc(-c4ccc(F)cc4)cc3)[C@H]2C1 | ? | 7.6 | . | -0.1 | 103.4* | 66.5 | 34.8* | 104.7*
O=C(C[C@H]1CC[C@H]2[C@@H](COC[C@@H](O)CN2CCC(F)(F)F)O1)NCc1ccc(Oc2ccccc2)cc1 | 107.8* | . | . | -1.1 | 85.0 | 11.0 | 39.1* | 12.1
C[C@@H]1CCCCO[C@@H](CN(C)C(=O)Nc2ccc(C(F)(F)F)cc2)[C@H](C)CN([C@H](C)CO)C(=O)c2cc(NC(=O)Nc3cccc4ccccc34)ccc2O1 | 99.9* | -79.0 | 0.2 | -1.3 | 107.1* | 102.0* | -6.4 | 4.7
OC[C@H]1[C@H](c2ccc(/C=C/c3ccccc3)cc2)[C@@H]2CN(Cc3cccnc3)CCCCN12 | 103.5* | -70.8 | . | -0.9 | 107.7* | 65.4 | 0.0 | 104.1*
SMILES | T cruzi growth-1 | Pf Dd2 inh | IDH1 R132H inh | GASC1 inh | T cruzi growth-2 | T cruzi growth-3 | NIH3T3 tox | 3T3 cytotox 2
C[C@@H]1CCCCO[C@@H](CN(C)C(=O)Nc2cccc3ccccc23)[C@H](C)CN([C@H](C)CO)C(=O)c2cc(NC(=O)Nc3ccccc3)ccc2O1 | 85.4 | -46.8 | . | -0.9 | . | . | . | .
COc1ccc(C(=O)N2C[C@H]3[C@@H](c4ccccc42)[C@H](CO)N3Cc2ccc3c(c2)OCO3)cc1 | ? | -8.7 | . | 1.1 | 75.1 | 0.7 | -6.7 | 33.0*
C[C@@H]1CN([C@H](C)CO)C(=O)c2cc(NC(=O)Nc3ccc(C(F)(F)F)cc3)ccc2O[C@H]1CN(C)Cc1ccc(-c2ccccc2)cc1 | 122.5* | -9.9 | 0.4 | -0.9 | 88.9 | ? | 84.0* | 102.3*
N#C[C@@H]1N[C@@H](CO)[C@@H]1c1ccc(C#Cc2ccc(F)cc2)cc1 | 103.1* | 6.9 | . | -1.5 | 104.9* | 40.6 | -3.8 | -7.3
N#C[C@H]1[C@@H](c2ccc(C3=CCCCC3)cc2)[C@@H](CO)N1C(=O)c1ccccn1 | 102.6* | -29.4 | . | 1.6 | 103.6* | 117.0* | 6.3 | 104.7*
C[C@H]1CN([C@@H](C)CO)S(=O)(=O)c2ccc(C3=CCCCC3)cc2O[C@@H]1CN(C)C(=O)Cc1ccncc1 | 107.0* | -79.9 | 13.7 | 2.8 | 105.4* | 68.4 | 8.0 | 11.1
Cc1cc2nc(-c3cccc(NC(=O)COc4ccccc4C)c3C)oc2cc1C | . | . | 0.4 | . | . | . | . | .
C[C@H](CO)N1C[C@H](C)[C@H](CN(C)CC2CC2)Oc2c(NC(=O)c3ccncc3)cccc2C1=O | -4.4 | 19.5 | 0.8 | 2.4 | . | . | . | .
COc1ccc2c3c([nH]c2c1)[C@@H](CO)NCC31CCN(C(=O)Nc2ccc(F)cc2)CC1 | . | -17.2 | . | 0.3 | . | . | . | .
